Screening data as filed in PubChem.
Rows were chosen to be rich in hits. Some 1.6% of all compounds tested hit in one or more screens of this group.
HTRA1 inhibitor: inhibitors of human serine peptidase HTRA1. recombinant HTRA1, FP-rhodamine activity-based probe, fluorescence polarization. inhibition, % at 5.96 µM. 340,000 compounds, 0.5% hits. AID 504803; in the data active = inhibition above about 36%
TCR CD3 inh: human TCR-CD3 binding inhibition | inhibition, % at 9.4 µM | AID 651800 | TAMRA-labeled TCR probe fluorescence, biochemical | 360,000 compounds, 0.37% hits; in the data active = inhibition above about 19%;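 note: recombinant mutant TCR 2C K166C tagged with TAMRA read by polarization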
DAGLB inh: blocks human DAGLB lipase activity | 340,000 compounds, 0.059% hits | AID 504411 | HEK293T DAGLB membrane lysate, EnzChek fluorogenic substrate | Q8NCG7 | inhibition, % at 5.17 µM; in the data active = inhibition above about 34%
ABHD4 inh: inhibits mouse alpha/beta hydrolase domain 4 | Q8VD66 | purified mABHD4, FP-Rh probe fluorescence polarization | inhibition, % at 8.92 µM | 370,000 compounds, 0.54% hits;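 active = inhibition exceeding the mean over every tested compound plus 3 SD, cut at about 30% in these data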
Target sequence (Q8VD66 whole entry, looked up, the tested form may be a part): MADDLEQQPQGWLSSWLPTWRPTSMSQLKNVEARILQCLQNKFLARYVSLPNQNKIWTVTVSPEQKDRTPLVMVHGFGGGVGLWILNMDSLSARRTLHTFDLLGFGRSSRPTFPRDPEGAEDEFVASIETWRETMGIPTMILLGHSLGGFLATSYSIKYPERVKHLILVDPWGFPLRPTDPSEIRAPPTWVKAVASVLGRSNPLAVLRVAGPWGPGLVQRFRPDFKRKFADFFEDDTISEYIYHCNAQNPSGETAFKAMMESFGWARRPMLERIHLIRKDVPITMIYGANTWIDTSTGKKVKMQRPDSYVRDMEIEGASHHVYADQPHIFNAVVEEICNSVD
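System: mouse ABHD4 enzyme, wild type / Medium: HEPES pH 7.0, NaCl, Pluronic buffer / Reagent: FP-Rh activity-based fluorescent probe / Control set: S159A mutant high control, sample median low control / Detection: fluorescence polarization with parallel and perpendicular emission, 525/598 nm / Schedule: 45 min + 60 min at 25 °C / Compound dosing: 8.92 µM, single dose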
SIAE inh: human SIAE inhibition, primary screen; AID 1053197; 370,000 compounds, 0.69% hits; SIAE FP-Rh probe binding, fluorescence polarization; inhibition, % at 9.66 µM;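 active = inhibition above a cutoff: mean of compounds within the control limits plus 3 SD of those, cut at about 17% in these data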
HTRA1 conf: confirmation of human HTRA1 inhibitors; recombinant HTRA1, FP-rhodamine activity-based probe, fluorescence polarization; AID 540248; 1,600 compounds, 66% hits; shares compounds with HTRA1 inhibitor; inhibition, % at 5.96 µM;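 active = mean inhibition over three repeats above a set limit taken from the earlier primary screen, cut at about 37% in these data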;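 note: inhibitors block probe binding so polarization drops and inhibition rises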
A number is an active result; - = inactive; . = not tested or not shown.

SMILES	HTRA1 inhibitor	TCR CD3 inh	DAGLB inh	ABHD4 inh	SIAE inh	HTRA1 conf
COC(=O)C1=NN(C(=O)c2cccc(Br)c2)C(O)(c2ccc(Cl)cc2)C1 (stereo not drawn)	66	-	-	-	-	65
O=C(/C=C/c1cccs1)NC(=S)NNC(=O)c1ccccc1O	48	-	-	-	-	58
CCn1c(=O)c(C(=O)CN2c3ccccc3CC2C)c(N)n(Cc2ccccc2)c1=O (stereo not drawn)	38	-	-	-	-	-
COc1cc(CNc2ccc(N3CCCC3)cc2)ccc1OCc1ccccc1F	40	.	-	.	.	-
Cc1cc(C)c2nc(NNC(=O)c3ccc(S(=O)(=O)N4CCc5ccccc5C4)cc3)sc2c1	52	-	-	-	-	48
COc1cccc(CNC(=O)CN2CCCc3ccccc32)c1	.	.	.	-	-	.
COc1cc(CNc2ccc(N3CCCCC3)cc2)ccc1OCC(=O)NC(C)(C)C	41	-	-	-	-	-
CS(=O)(=O)N(Cc1ccc(C(=O)NN=C2CCCC2)cc1)c1ccccc1	-	-	-	-	-	.
Cc1cc(C)c2sc(NNC(=O)c3ccc(S(=O)(=O)N4CCc5ccccc5C4)cc3)nc2c1	44	-	-	-	-	42
O=C1C=C(O)c2[nH]c(=O)ccc2C1=O	47	-	-	-	-	-
C#CCNC(=O)C[C@@H]1C[C@@](CCC(=O)OCC)(C(=O)OCC)C2=CCCCN2C1=O	.	.	.	-	-	.
CCOC(=O)C(=O)NCc1ccc(/C=C2/N=C(C)C(C(=O)OCC)=C2O)o1	-	-	-	-	-	.
Nc1ccc(F)c(CN2CCN(c3ncc(Cc4ccccc4)cn3)CC2)c1	.	-	.	-	-	.
C=CCOc1ccc(C2OC34CCCCC3C(C#N)(C#N)C2(C#N)C(=N)O4)cc1 (stereo not drawn)	38	.	-	.	.	-
CC1Cc2ccccc2N1CC(=O)N(C)c1c(N)n(Cc2ccccc2)c(=O)[nH]c1=O (stereo not drawn)	43	-	-	-	-	-
CCCCC1=CC2=CC(=O)C(C)(OC(=O)CC)C(=O)C2=CN1CCc1c[nH]c2ccccc12 (stereo not drawn)	51	-	-	-	-	36
c1ccc2cc(-c3cc4ccccn4c3)ccc2c1	39	-	-	-	-	-
Cc1cc(C)nc(Nc2ccc(N3CCCC3)cc2)n1	40	-	-	-	-	40
OCCN1CCN(Cc2cc(Cl)c3cccnc3c2O)CC1	52	-	-	-	-	54
C[C@@H]1ON(C)[C@H]2C[C@H]3c4[nH]c5c(-c6ccccc6)cccc5c4CCN3C(=O)[C@@H]12	.	-	.	-	-	.
COC(=O)c1cccc(Cn2ccc3ccc(-c4ccc5ccn(C(=O)c6ccc(C)cc6)c5c4)cc32)c1	.	.	.	-	-	.
Oc1ccc2ccccc2c1C1Nc2cccc3cccc(c23)N1	52	.	-	.	.	-
COc1ccc(CN2C(C(=O)NCC(C)C)CSCCS2(=O)=O)cc1 (stereo not drawn)	.	.	.	-	-	.
CCn1c(CSc2nccn2C)nc2cc(C(=O)O)ccc21	38	.	-	.	.	48
Cc1cc(N=Nc2ccc(C)c(N=Nc3cc(C)c(N)cc3N)c2)c(N)cc1N	77	-	-	-	-	74
SMILES	HTRA1 inhibitor	TCR CD3 inh	DAGLB inh	ABHD4 inh	SIAE inh	HTRA1 conf
CCCCNC(=O)O[C@H]1CC[C@@]23CCCN2C(=O)CCC[C@H]3C1	.	.	.	-	-	.
Cc1ccc2nc(/C(C#N)=C/c3ccccc3C(=O)O)[nH]c2c1	-	-	-	-	-	.
Cc1cccc(OC[C@@H](O)CN2CCC(C(O)(c3ccccc3)c3ccccc3)CC2)c1	.	.	.	-	-	.
CC1=NN(c2ccc(C(=O)O)cc2)C(=O)/C1=C\c1ccc(OC(=O)c2cccs2)cc1	39	-	-	-	-	-
CCOC(=O)CNC(=O)CSc1nnc(-c2cccs2)o1	.	.	.	-	-	.
CCCCCCCCCCCCC/C=C/[C@@H](O)[C@@H](N)CO	38	-	-	-	-	67
Nc1[nH]c(C(=O)c2ccccc2)c(-c2ccc3ccccc3c2)c1C(=O)NCCc1ccc(Cl)cc1	.	.	.	-	-	.
O=C(CSc1nnc2ccccn12)NC(=O)c1cccc([N+](=O)[O-])c1	-	-	-	-	-	.
CN(C)c1nc(-c2ccccn2)nnc1-c1ccccc1	52	-	-	-	-	57
CC(C)(C)c1ccc(O)c(N=Cc2cc(Br)ccc2O)c1	41	-	-	-	-	42
O=C(N/N=C1/CCSC1)c1cc(Br)ccc1O	45	-	-	-	-	-
O=C(COC(=O)c1nc(Cl)ccc1Cl)Nc1ncc(Cl)cc1Cl	63	-	-	-	-	-
Cc1ccc(/C=C2\SC(=S)N(CCC(=O)NNC(=O)c3ccc(O)cc3)C2=O)cc1	-	-	-	-	-	.
CC(=O)Oc1cc(C(=O)OCC(=O)NC23CC4CC(CC(C4)C2)C3)cc(OC(C)=O)c1OC(C)=O	66	49	-	-	-	75
CCC(C)C(=O)Nc1nnc(SCC(=O)NC(C)(C)C)s1 (stereo not drawn)	-	-	-	-	-	.
Oc1c(CN2CCN(c3ccccn3)CC2)cc(Cl)c2cccnc12	39	.	-	.	.	58
Fc1ccc(C(c2ccc(F)cc2)N2CCN(C/C=C/c3ccccc3)CC2)cc1	-	-	-	-	-	.
COc1ccc2c(c1)c(C(=O)N/N=C/c1ccc(O)c(O)c1)c(C)n2C	43	-	-	-	-	64
CCOC(=O)C1=C(C(=O)OCC)C2N(Cc3ccc(C#N)cc3)c3ccccc3[C@@]23C[C@@H](C(=O)OC)N(S(=O)(=O)c2c(C)noc2C)C3=N1 (stereo partly drawn)	.	-	.	-	-	.
CCOC(=O)c1cnc2cc3c(cn2c1=O)CCCC3	-	-	-	-	-	.
O=[N+]([O-])c1ccc(O)c(/C=N/Nc2ccccn2)c1	-	-	-	-	-	.
C[C@@H]1C(=O)N2N=Cc3cc4ccccc4cc3[C@H]2N2N=Cc3cc4ccccc4cc3[C@@H]12	.	.	.	-	-	.
CC(C)NC(=S)N/N=C/c1cc(Br)ccc1O	37	-	-	-	-	49
Cc1cc(Br)cn2c(Cc3ccsc3)c(-c3ccccc3)nc12	.	-	.	-	-	.
CN(C)S(=O)(=O)c1ccc(-c2csc(N/N=C/c3ccco3)n2)cc1	-	-	-	-	-	.
Oc1ccc(N2CCN(c3ccnc4cc(Cl)ccc34)CC2)cc1	-	-	-	-	-	.
COc1ccc(-n2c(C)cc(-c3csc(N)n3)c2C)cc1	39	-	-	-	-	-
CCOC(=O)c1cnc2nc(Cc3ccccc3)[nH]n2c1=O	-	-	-	-	-	.
CC(=O)C1C(=O)c2c(cccc2[N+](=O)[O-])C1=Nc1ccccc1C (stereo not drawn)	.	-	.	-	-	.
CC1(OC(=O)C2CCCC2)C(=O)C=C2C=C(c3ccsc3)N(CCc3c[nH]c4ccccc34)C=C2C1=O (stereo not drawn)	36	.	-	.	.	-
